Source: ChEMBL document CHEMBL3596156, “Synthesis and bioevaluation of heterocyclic derivatives of Cleistanthin-A” (Bioorg Med Chem, 2015)
Active and inactive are the calls of the source. The rule behind the calls is not given here.

Columns and labels:
WRL68 = assay: Cytotoxicity against human WRL68 cells assessed as inhibition of cell proliferation after 72 hrs by MTT assay; type: cell-based; details: WRL68, 72 h
Procedure, shortened: (§1)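 MTT antiproliferation screen across HCT-116, HepG2, A549 and HeLa tumour lines, with WRL-68 normal cells run in parallel.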

HepG2 [1] = assay: Cytotoxicity against human HepG2 cells assessed as inhibition of cell proliferation after 72 hrs by MTT assay; type: functional, cell-based; details: HepG2, 72 h; procedure, shortened: as §1
HCT-116 = assay: Cytotoxicity against human HCT116 cells assessed as inhibition of cell proliferation after 72 hrs by MTT assay; type: functional, cell-based; details: HCT-116, 72 h; procedure, shortened: as §1
HeLa = assay: Cytotoxicity against human HeLa cells assessed as inhibition of cell proliferation after 72 hrs by MTT assay; type: functional, cell-based; procedure, shortened: as §1
A549 = assay: Cytotoxicity against human A549 cells assessed as inhibition of cell proliferation after 72 hrs by MTT assay; type: functional, cell-based; details: A549, 72 h; procedure, shortened: as §1
HepG2 [2] = assay: Inhibition of V-ATPase in human HepG2 cells assessed as decrease in lysosomal pH at 1 uM after 48 hrs by LysoTracker Red staining-based confocal microscopic analysis relative to control; type: cell-based
Procedure, shortened: (§2)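 HepG2 cells stained with LysoTracker Red (pH-sensitive dye), then loaded sequentially with the agent. Test concentrations were 0, 15, 30 or 60 nM; diphyllin was used at 1 µM as positive control. Cells were exposed for 48 h, and lysosomal acidity was judged by red fluorescence on confocal microscopy versus untreated cells.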

HepG2 [3] = assay: Inhibition of V-ATPase in human HepG2 cells assessed as release of phosphate at 15 to 60 nM after 48 hrs by colorimetric assay; type: cell-based
Procedure, shortened: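 HepG2 cells treated 48 h with 0, 15, 30 or 60 nM, diphyllin as positive control. V-ATPase activity then measured using a commercial V-ATPase activity assay kit.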

HepG2 [4] = assay: Inhibition of V-ATPase in human HepG2 cells assessed as release of phosphate at 30 nM after 48 hrs by colorimetric assay relative to control; values are per cent of control
HepG2 [5] = assay: Cytotoxicity against human HepG2 cells assessed as inhibition of cell viability at 15 to 60 nM after 24 to 72 hrs by MTT assay; type: functional, cell-based
Procedure, shortened: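 HepG2 cells exposed to 0, 15, 30 or 60 nM for 24, 48 and 72 h; viability read by MTT.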

HepG2 [6] = assay: Inhibition of V-ATPase in human HepG2 cells assessed as decrease in cytosolic pH at 15 to 60 nM after 24 to 48 hrs by BCECF-AM probe-based spectrofluorophotometric analysis; type: cell-based
HepG2 [7] = assay: Inhibition of V-ATPase in human HepG2 cells assessed as decrease in lysosomal pH at 60 nM after 48 hrs by LysoTracker Red staining-based confocal microscopic analysis relative to control; type: cell-based; procedure, shortened: as §2
HepG2 [8] = assay: Inhibition of V-ATPase in human HepG2 cells assessed as release of phosphate at 60 nM after 48 hrs by colorimetric assay relative to control; values are per cent of control

| Compound | IC50 (WRL68) [nM] | IC50 (HepG2 [1]) [nM] | IC50 (HCT-116) [nM] | IC50 (HeLa) [nM] | IC50 (A549) [nM] | inhibition (HepG2 [2]) | inhibition (HepG2 [3]) | level, % of control (HepG2 [4]) [%] | inhibition (HepG2 [5]) | inhibition (HepG2 [6]) | inhibition (HepG2 [7]) | level, % of control (HepG2 [8]) [%] |
| --- | --- | --- | --- | --- | --- | --- | --- | --- | --- | --- | --- | --- |
| COc1cc2c(O[C@@H]3OC[C@@H](OC)[C@H](OC)[C@H]3OCCCCCCN3CCC(O)CC3)c3c(c(-c4ccc5c(c4)OCO5)c2cc1OC)C(=O)OC3 | > 200 | 30 | 22 | 32 | 23 | – | – | – | – | – | – | – |
| COc1cc2c(O[C@@H]3OC[C@@H](OC)[C@H](OC)[C@H]3O)c3c(c(-c4ccc5c(c4)OCO5)c2cc1OC)C(=O)OC3 [CLEISTANTHIN] | > 200 | 8 | 1 | 19 | 4 | – | – | – | – | – | – | – |
| COc1cc2c(O)c3c(c(-c4ccc5c(c4)OCO5)c2cc1OC)C(=O)OC3 | – | – | – | – | – | Active | Active | – | – | – | – | – |
| COc1cc2c(O[C@@H]3OC[C@@H](OC)[C@H](OC)[C@H]3OCCCCCCCCN3CCN(CCO)CC3)c3c(c(-c4ccc5c(c4)OCO5)c2cc1OC)C(=O)OC3 | > 200 | 25 | 27 | 55 | 29 | – | – | – | – | – | – | – |
| COc1cc2c(O[C@@H]3OC[C@@H](OC)[C@H](OC)[C@H]3OCCCCCCN3CCN(C)CC3)c3c(c(-c4ccc5c(c4)OCO5)c2cc1OC)C(=O)OC3 | > 200 | 39 | 32 | 32 | 36 | – | – | – | – | – | – | – |
| COc1cc2c(O[C@@H]3OC[C@@H](OC)[C@H](OC)[C@H]3OCCCCCCN3CCN(CCO)CC3)c3c(c(-c4ccc5c(c4)OCO5)c2cc1OC)C(=O)OC3 | > 200 | 33 | 23 | 25 | 19 | – | – | – | – | – | – | – |
| COc1cc2c(O[C@@H]3OC[C@@H](OC)[C@H](OC)[C@H]3OCCCCCCN3CCOCC3)c3c(c(-c4ccc5c(c4)OCO5)c2cc1OC)C(=O)OC3 | > 200 | 30 | 21 | 20 | 26 | – | – | 62 | Active | Active | Active | 56 |
| COc1cc2c(O[C@@H]3OC[C@@H](OC)[C@H](OC)[C@H]3OCCCCCCCCN3CCN(C)CC3)c3c(c(-c4ccc5c(c4)OCO5)c2cc1OC)C(=O)OC3 | > 200 | 39 | 11 | 91 | 25 | – | – | – | – | – | – | – |
| COc1cc2c(O[C@@H]3OC[C@@H](OC)[C@H](OC)[C@H]3OCCCCCCCCN3CCC(O)CC3)c3c(c(-c4ccc5c(c4)OCO5)c2cc1OC)C(=O)OC3 | > 200 | > 200 | 12 | 100 | 26 | – | – | – | – | – | – | – |
| COc1cc2c(O[C@@H]3OC[C@@H](OC)[C@H](OC)[C@H]3OCCCCCCCCN3CCCCC3)c3c(c(-c4ccc5c(c4)OCO5)c2cc1OC)C(=O)OC3 | > 200 | 52 | 15 | > 200 | > 200 | – | – | – | – | – | – | – |
| COc1cc2c(O[C@@H]3OC[C@@H](OC)[C@H](OC)[C@H]3OCCCCCCCN3CCOCC3)c3c(c(-c4ccc5c(c4)OCO5)c2cc1OC)C(=O)OC3 | > 200 | 43 | 28 | 28 | 23 | – | – | – | – | – | – | – |
| COc1cc2c(O[C@@H]3OC[C@@H](OC)[C@H](OC)[C@H]3OCCCCCCCN3CCN(CCO)CC3)c3c(c(-c4ccc5c(c4)OCO5)c2cc1OC)C(=O)OC3 | > 200 | > 200 | 29 | > 200 | > 200 | – | – | – | – | – | – | – |
| COc1cc2c(O[C@@H]3OC[C@@H](OC)[C@H](OC)[C@H]3OCCCCCCN3CCCCC3)c3c(c(-c4ccc5c(c4)OCO5)c2cc1OC)C(=O)OC3 | > 200 | 34 | 23 | 36 | 26 | – | – | – | – | – | – | – |
| COc1cc2c(O[C@@H]3OC[C@@H](OC)[C@H](OC)[C@H]3OCCCCCCCN3CCC(O)CC3)c3c(c(-c4ccc5c(c4)OCO5)c2cc1OC)C(=O)OC3 | > 200 | > 200 | 73 | > 200 | > 200 | – | – | – | – | – | – | – |
| COc1cc2c(O[C@@H]3OC[C@@H](OC)[C@H](OC)[C@H]3OCCCCCCCCN3CCOCC3)c3c(c(-c4ccc5c(c4)OCO5)c2cc1OC)C(=O)OC3 | > 200 | 26 | 25 | 45 | 26 | – | – | – | – | – | – | – |
| COc1cc2c(O[C@@H]3OC[C@@H](OC)[C@H](OC)[C@H]3OCCCCCCCN3CCN(C)CC3)c3c(c(-c4ccc5c(c4)OCO5)c2cc1OC)C(=O)OC3 | > 200 | 41 | 27 | 51 | 23 | – | – | – | – | – | – | – |
